Structures are written as SMILES.

Series [1] has as its target T1, Histone deacetylase 8 (Homo sapiens, UniProt Q9BY41).
T1 sequence (Q9BY41 whole entry): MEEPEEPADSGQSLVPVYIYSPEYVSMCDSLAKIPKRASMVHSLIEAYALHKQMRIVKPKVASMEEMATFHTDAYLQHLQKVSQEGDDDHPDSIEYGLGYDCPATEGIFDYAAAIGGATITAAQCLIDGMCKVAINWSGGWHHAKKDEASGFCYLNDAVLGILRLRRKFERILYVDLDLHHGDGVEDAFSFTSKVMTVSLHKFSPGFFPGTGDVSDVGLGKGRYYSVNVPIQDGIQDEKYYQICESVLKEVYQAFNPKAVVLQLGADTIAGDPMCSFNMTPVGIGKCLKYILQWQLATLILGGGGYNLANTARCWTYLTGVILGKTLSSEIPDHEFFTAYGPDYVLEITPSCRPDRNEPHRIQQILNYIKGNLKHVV
The experiment in a line: Inhibition of recombinant human HDAC8 expressed in SF9 baculoviral system using FAM-labeled acetylated peptide as substrate by EMSA. An outline of the steps: (§1)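 Full-length recombinant human enzyme from an Sf9 baculovirus system, in 100 mM HEPES pH 7.5 with 25 mM KCl, 0.1% BSA, 0.01% Triton X-100 and 1% DMSO. Final enzyme was 0.5 nM for HDAC3, 60 nM for HDAC6 and 5.0 nM for HDAC8. FAM-acetylated peptide was 1 μM. The read-out was product/(substrate+product) by microfluidic mobility shift, with inhibition set against DMSO and no-enzyme controls (quadruplicate). Compounds were tested at 12 threefold-spaced concentrations, and IC50 came from a four-parameter sigmoid fit.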
On the technique in general: In EMSA bound probe runs differently from free probe, usually more slowly.

Series [2] concerns the target T2, Protein deacetylase HDAC6 (Homo sapiens, UniProt Q9UBN7).
T2 sequence (Q9UBN7 whole entry): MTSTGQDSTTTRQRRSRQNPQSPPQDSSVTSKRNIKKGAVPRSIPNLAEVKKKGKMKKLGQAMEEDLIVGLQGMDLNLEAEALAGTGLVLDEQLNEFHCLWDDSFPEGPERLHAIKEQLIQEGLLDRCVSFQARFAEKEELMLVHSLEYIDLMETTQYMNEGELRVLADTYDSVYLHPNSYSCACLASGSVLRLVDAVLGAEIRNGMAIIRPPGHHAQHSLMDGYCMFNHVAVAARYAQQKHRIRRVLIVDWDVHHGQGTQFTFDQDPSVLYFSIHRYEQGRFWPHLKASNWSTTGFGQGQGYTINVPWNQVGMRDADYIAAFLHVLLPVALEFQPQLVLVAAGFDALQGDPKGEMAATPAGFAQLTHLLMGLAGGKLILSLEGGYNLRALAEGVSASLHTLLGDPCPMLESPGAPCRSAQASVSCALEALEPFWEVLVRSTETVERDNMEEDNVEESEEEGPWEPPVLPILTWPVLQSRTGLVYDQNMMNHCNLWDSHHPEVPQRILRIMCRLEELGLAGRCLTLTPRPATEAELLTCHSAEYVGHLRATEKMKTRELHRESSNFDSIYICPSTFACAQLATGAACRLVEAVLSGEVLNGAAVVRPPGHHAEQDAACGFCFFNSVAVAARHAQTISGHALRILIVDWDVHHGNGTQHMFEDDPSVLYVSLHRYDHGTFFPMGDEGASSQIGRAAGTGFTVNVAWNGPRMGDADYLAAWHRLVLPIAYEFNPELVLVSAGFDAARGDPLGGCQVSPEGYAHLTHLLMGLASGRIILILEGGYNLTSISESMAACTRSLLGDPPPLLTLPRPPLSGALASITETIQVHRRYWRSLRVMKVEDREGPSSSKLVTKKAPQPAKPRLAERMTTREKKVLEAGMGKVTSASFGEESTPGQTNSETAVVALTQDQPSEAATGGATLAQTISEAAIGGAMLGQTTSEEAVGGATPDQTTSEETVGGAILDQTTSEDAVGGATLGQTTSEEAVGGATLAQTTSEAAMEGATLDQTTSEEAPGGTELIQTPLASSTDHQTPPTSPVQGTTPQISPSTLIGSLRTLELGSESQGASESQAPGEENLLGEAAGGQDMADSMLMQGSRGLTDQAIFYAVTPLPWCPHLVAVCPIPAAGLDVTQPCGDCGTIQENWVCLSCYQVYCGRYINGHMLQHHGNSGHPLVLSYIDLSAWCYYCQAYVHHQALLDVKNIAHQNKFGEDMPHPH
The experiment in a line: Inhibition of recombinant human HDAC6 expressed in SF9 baculoviral system using FAM-labeled acetylated peptide as substrate by EMSA. Summed up: as §1

Series [3] deals with T3, Histone deacetylase 11 (Homo sapiens, UniProt Q96DB2).
T3 sequence (Q96DB2 whole entry): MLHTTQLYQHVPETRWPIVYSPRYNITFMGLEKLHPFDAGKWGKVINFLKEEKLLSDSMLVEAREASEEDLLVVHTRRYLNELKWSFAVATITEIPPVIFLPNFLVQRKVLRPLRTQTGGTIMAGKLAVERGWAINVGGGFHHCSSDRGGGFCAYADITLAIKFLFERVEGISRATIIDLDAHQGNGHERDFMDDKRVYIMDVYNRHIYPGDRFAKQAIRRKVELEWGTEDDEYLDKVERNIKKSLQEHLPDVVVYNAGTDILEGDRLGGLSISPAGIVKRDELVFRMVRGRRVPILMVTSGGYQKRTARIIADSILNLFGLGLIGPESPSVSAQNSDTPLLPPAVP
The experiment in a line: Inhibition of recombinant human HDAC11 expressed in SF9 baculoviral system using FAM-labeled acetylated peptide as substrate by EMSA. Summed up:
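Full-length human HDAC11 (Sf9-expressed), 10 nM final, in 100 mM HEPES pH 7.5, 25 mM KCl, 0.1% BSA, 0.01% Triton X-100, 1% DMSO. FAM-acetylated peptide substrate at 100 μM, mobility-shift read-out. Product/(substrate + product) converted to % inhibition. IC50 from a four-parameter fit; dose-response spans 12 threefold dilutions from 30.0 μM.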

The target of series [4] is Histone deacetylase 3 (Homo sapiens, UniProt O15379). The experiment in a line: Inhibition of recombinant human HDAC3 expressed in SF9 baculoviral system using FAM-labeled acetylated peptide as substrate by EMSA. An outline of the steps: as §1
Histone deacetylase 3, sequence (O15379 whole entry): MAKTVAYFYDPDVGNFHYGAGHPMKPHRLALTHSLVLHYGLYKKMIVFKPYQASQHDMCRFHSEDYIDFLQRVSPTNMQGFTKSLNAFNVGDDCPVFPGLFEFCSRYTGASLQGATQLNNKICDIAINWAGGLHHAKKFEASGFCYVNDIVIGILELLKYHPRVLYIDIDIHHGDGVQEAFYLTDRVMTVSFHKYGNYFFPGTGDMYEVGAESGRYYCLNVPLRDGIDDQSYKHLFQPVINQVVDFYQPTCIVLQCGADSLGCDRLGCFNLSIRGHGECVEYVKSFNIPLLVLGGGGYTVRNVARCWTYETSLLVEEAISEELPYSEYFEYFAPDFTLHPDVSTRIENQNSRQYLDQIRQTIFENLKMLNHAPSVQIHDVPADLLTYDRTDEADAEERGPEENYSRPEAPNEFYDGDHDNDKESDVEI
Series [5] is described as follows: Half life in ICR/CD1 mouse hepatocytes at 1 uM up to 120 mins by LC-MS/MS analysis. It counts as ADME, cell-based, Hepatocyte. To be noted: 2 h.
A short description of series [6]: Intrinsic clearance in ICR/CD1 mouse hepatocytes assessed per million cells at 1 uM up to 120 mins by LC-MS/MS analysis. It counts as ADME, cell-based, Hepatocyte. To be noted: 2 h.
A short description of series [7]: Cytotoxicity against mouse KPC monolayer cells assessed as reduction in tumor spheroid intensity after 72 hrs by Alamar Blue assay. It counts as functional, cell-based. An outline of the steps: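 Monolayer proliferation of STR-authenticated, mycoplasma-checked patient-derived PDAC lines and mouse KPC cells. Plated at 2000 cells/well, treated 72 h, read by alamarBlue. At least triplicate, n = 3–5.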
In general terms: Resazurin is reduced to fluorescent resorufin, in cell work by metabolically active cells.

As for `CC(C)(C)c1ccc(CN(C(=O)CN(Cc2ccccc2C(F)(F)F)S(=O)(=O)c2ccc(F)cc2)c2ccc(C(=O)NO)cc2)cc1`, the half-maximal inhibitory concentration (IC50) (usually the concentration at which inhibition is half-maximal) in series [1] is over 1000 nM; in series [2], 230 nM; in series [3], 253 nM; in series [4] it was over 1000 nM.
Regarding `CC(C)(C)c1ccc(CN(C(=O)CN(Cc2ccccc2C(F)(F)F)S(=O)(=O)c2ccc(F)cc2F)c2ccc(C(=O)NO)cc2)cc1`, the IC50 in series [1] is over 1000 nM; in series [2] it was 289 nM; in series [3], 288 nM; in series [4] it was over 1000 nM.
`O=C(NO)c1ccc(N(Cc2ccc(C(F)(F)F)cc2)C(=O)CN(Cc2ccccc2C(F)(F)F)S(=O)(=O)c2ccc(F)cc2)cc1`: the IC50 in series [1] was over 1000 nM; in series [2] it was 93 nM; in series [3], 304 nM; in series [4], over 1000 nM.
On to `CC(C)(C)c1ccc(CN(C(=O)CN(Cc2ccccc2C(F)(F)F)S(=O)(=O)c2ccc(F)c(F)c2)c2ccc(C(=O)NO)cc2)cc1`, for which the IC50 was over 1000 nM in series [1], 362 nM in series [2], 254 nM in series [3] and over 1000 nM in series [4].
For the compound `O=C(NO)c1ccc(N(Cc2ccc(C(F)(F)F)cc2)C(=O)CN(Cc2c(F)c(F)c(F)c(F)c2F)S(=O)(=O)c2ccc(F)cc2)cc1`, the IC50 is over 1000 nM in series [1], 86 nM in series [2], 191 nM in series [3] and over 1000 nM in series [4]. The compound further yielded a t1/2 in series [5] of 37.1 min. For the same compound, the CLH in series [6] stood at 37.4 µL/min.
`O=C(NO)c1ccc(N(Cc2ccc(C(F)(F)F)cc2)C(=O)CN(Cc2ccccc2C(F)(F)F)S(=O)(=O)c2ccc(F)cc2F)cc1`: the IC50 in series [1] was over 1000 nM; in series [2] it was 151 nM; in series [3], 346 nM; in series [4], over 1000 nM.
`O=C(NO)c1ccc(N(Cc2ccc(C(F)(F)F)cc2)C(=O)CN(Cc2ccccc2C(F)(F)F)S(=O)(=O)c2ccc(F)c(F)c2)cc1`: the concentration for half-maximal inhibition (IC50) is over 1000 nM in series [1], 188 nM in series [2], 396 nM in series [3] and over 1000 nM in series [4].
For `Cc1[nH]c2ccccc2c1CCNCc1ccc(/C=C/C(=O)NO)cc1` [PANOBINOSTAT], the IC50 in series [7] was found to be 8500 nM.

For the origin of these results see ChEMBL document CHEMBL4400543, “Identification and Characterization of AES-135, a Hydroxamic Acid-Based HDAC Inhibitor That Prolongs Survival in an Orthotopic Mouse Model of Pancreatic Cancer” (J Med Chem, 2019).
